Reference: ChEMBL document CHEMBL1145178, “Exploring the role of different drug transport routes in permeability screening” (J Med Chem, 2005)
Where a SMILES comes first, the peptide text is derived from it.

Columns and labels:
[1] = Fraction absorbed in human intestine after oral administration compound was measured; format: ADME, tissue-based
[2] = Permeability Coefficient in 2/4/A1 cell model; format: ADME, cell-based, Homo sapiens
[3] = Permeability Coefficient in Caco-2 cell culture model; format: ADME, cell-based; conditions: human
[4] = Permeability Coefficient in hexadecane membranes model; format: ADME, cell membranes; conditions: not told
In short: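 Hexadecane (5% v/v in hexane) was loaded onto 0.4 µm polycarbonate filters, and the hexane was evaporated for ≥1 h at RT. Drug in HBSS/25 mM HEPES pH 7.4 was placed donor side, with pH 7.4 buffer receiver side, at 37°C and 500 rpm stirring. Receiver sampled over 10–120 min.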

SMILES | Fa [1] [%] | Papp [2] [×10⁻⁶ cm/s] | Papp [3] [×10⁻⁶ cm/s] | Papp [4] [×10⁻⁶ cm/s] | Papp (Homo sapiens) [cm/s · 10E6]
CCN1CCCC1CNC(=O)c1cc(S(N)(=O)=O)ccc1OC (configuration not stated) [SULPIRIDE] | 30 | 11 | – | – | –
CN(CC(=O)O)C(=O)CN [GLYCYLSARCOSINE] (HELM PEPTIDE1{G.[Sar]}$$$$V2.0) | 100 | 11 | 0.5 | 0.25 | –
OC[C@@H](O)[C@@H](O)[C@H](O)[C@H](O)CO [MANNITOL] | – | 11 | – | 0.17 | –
C=CCc1ccccc1OCC(O)CNC(C)C (configuration not stated) [ALPRENOLOL] | – | 290 | – | 160 | –
Nc1nc2c(ncn2COCCO)c(=O)[nH]1 [ACYCLOVIR] | 19 | 8.2 | 0.38 | – | 0.034
CN1CC(=O)NC1=N [CREATININE] | 70 | 21 | 1.2 | 0.12 | –
Cc1cc(=O)n(-c2ccccc2)n1C [ANTIPYRINE] | – | 250 | – | 11 | –
O=P(O)(O)C(Cl)(Cl)P(=O)(O)O [CLODRONIC ACID] | 3 | 4.5 | 0.059 | 12 | –
O=c1[nH]cnc2c1ncn2[C@H]1CC[C@@H](CO)O1 [DIDANOSINE] | 42 | 14 | 0.25 | 0.099 | –
CC(C)NCC(O)COc1cccc2[nH]ccc12 (configuration not stated) [PINDOLOL] | – | 67 | – | 0.73 | –
CC(C)(C)NCC(O)c1cc(O)cc(O)c1 (configuration not stated) [TERBUTALINE] | 73 | 41 | 0.23 | 0.96 | –
CN(Cc1cnc2nc(N)nc(N)c2n1)c1ccc(C(=O)NC(CCC(=O)O)C(=O)O)cc1 (single isomer, unassigned) [METHOTREXATE] | 59 | 5.2 | 0.03 | 0.02 | –
O=C(O)c1cc(/N=N/c2ccc(O)c(C(=O)O)c2)ccc1O [OLSALAZINE] | 3 | 4.5 | 0.05 | 12 | –
CC(C)(C)NCC(O)COc1cccc2c1C[C@H](O)[C@H](O)C2 (some centres not stated) [NADOLOL] | 30 | 14 | 0.28 | 0.032 | –
Nc1nc(O)c2ncn(COC(CO)CO)c2n1 [GANCICLOVIR] | 5 | – | – | – | –
CN(C)C(=N)N=C(N)N [METFORMIN] | – | 20 | 0.66 | 0.51 | –
COCCc1ccc(OCC(O)CNC(C)C)cc1 (configuration not stated) [METOPROLOL] | – | 190 | – | 8.6 | –
C[C@H]1O[C@@H](O[C@H]2[C@@H](O)C[C@H](O[C@H]3[C@@H](O)C[C@H](O[C@H]4CC[C@@]5(C)[C@H](CC[C@@H]6[C@@H]5C[C@@H](O)[C@]5(C)[C@@H](C7=CC(=O)OC7)CC[C@]65O)C4)O[C@@H]3C)O[C@@H]2C)C[C@H](O)[C@@H]1O [DIGOXIN] | 81 | 6.7 | 1.3 | 0.12 | –
O=C(O)c1cc(/N=N/c2ccc(S(=O)(=O)Nc3ccccn3)cc2)ccc1O [SULFASALAZINE] | 12 | 9.6 | – | – | 0.028
OC[C@H]1O[C@@H](O[C@@H]2[C@@H](CO)O[C@](O)(CO)[C@H]2O)[C@H](O)[C@@H](O)[C@H]1O [LACTULOSE] | 1 | 8.9 | – | 0.081 | –
CC(C)NCC(O)COc1cccc2ccccc12 (configuration not stated) [PROPRANOLOL] | 100 | 240 | 204 | 58 | –
O=C(O)P(=O)(O)O [FOSCARNET] | 17 | 9.5 | 0.043 | 0.36 | –
CC(C)[C@H](N)C(=O)OCCOCn1cnc2c(=O)[nH]c(N)nc21 [VALACYCLOVIR] | 36 | 35 | 2.3 | 0.39 | –
Cc1ccccc1N1C(=O)c2cc(S(N)(=O)=O)c(Cl)cc2NC1C (configuration not stated) [METOLAZONE] | 64 | 14 | 4.3 | 1.1 | –
Nc1nc(=O)c2ncn([C@@H]3C[C@H](CO)[C@H]3CO)c2[nH]1 [LOBUCAVIR] | 50 | 14 | 0.88 | 0.057 | –
CN/C(=N/CCSCc1nc[nH]c1C)NC#N [CIMETIDINE] | 80 | 39 | 0.67 | 0.085 | –
OC[C@H]1O[C@H](OC[C@H]2O[C@H](O[C@]3(CO)O[C@H](CO)[C@@H](O)[C@@H]3O)[C@H](O)[C@@H](O)[C@@H]2O)[C@H](O)[C@@H](O)[C@H]1O [RAFFINOSE] | 0 | 5.9 | – | 0.051 | –
O=C1c2c(O)ccc(O)c2C(=O)c2c(NCCNCCO)ccc(NCCNCCO)c21 [MITOXANTRONE] | – | 7.3 | 2.3 | 0.74 | –
